CHOP inhibitor: inhibitors of CHOP induction in ER stress response | CHO-K1 CHOP-promoter luciferase, tunicamycin-induced, 15-18 h | inhibition, % at 10 µM | 3.8% of 220,000 active | AID 2732;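 active = compounds that reduced the stress-induced luciferase reporter signal by more than about 70% of percent inhibition, limit read from the data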
PKD1 inh: PKD1 (human) kinase inhibition | Q15139 | AID 797 | PKD1 kinase fluorescence polarization assay | inhibition, % (test concentration not listed) | 0.056% of 200,000 active
Wee1 degr inh: human Wee1 degradation inhibition, primary screen; P30291; HeLa Luc-Wee1K328M stability, luciferase luminescence; 100% = proteasome inhibitor MG132 effect; reporter increase, % at 5 µM; 1.2% of 220,000 active;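 active = activation above the mean of all tested compounds plus 3 SD, set per screening run, cut at about 8.8% in these data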;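 note: cells exposed to compound for 20 h before luminescence read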
Target sequence (P30291 whole entry K328M): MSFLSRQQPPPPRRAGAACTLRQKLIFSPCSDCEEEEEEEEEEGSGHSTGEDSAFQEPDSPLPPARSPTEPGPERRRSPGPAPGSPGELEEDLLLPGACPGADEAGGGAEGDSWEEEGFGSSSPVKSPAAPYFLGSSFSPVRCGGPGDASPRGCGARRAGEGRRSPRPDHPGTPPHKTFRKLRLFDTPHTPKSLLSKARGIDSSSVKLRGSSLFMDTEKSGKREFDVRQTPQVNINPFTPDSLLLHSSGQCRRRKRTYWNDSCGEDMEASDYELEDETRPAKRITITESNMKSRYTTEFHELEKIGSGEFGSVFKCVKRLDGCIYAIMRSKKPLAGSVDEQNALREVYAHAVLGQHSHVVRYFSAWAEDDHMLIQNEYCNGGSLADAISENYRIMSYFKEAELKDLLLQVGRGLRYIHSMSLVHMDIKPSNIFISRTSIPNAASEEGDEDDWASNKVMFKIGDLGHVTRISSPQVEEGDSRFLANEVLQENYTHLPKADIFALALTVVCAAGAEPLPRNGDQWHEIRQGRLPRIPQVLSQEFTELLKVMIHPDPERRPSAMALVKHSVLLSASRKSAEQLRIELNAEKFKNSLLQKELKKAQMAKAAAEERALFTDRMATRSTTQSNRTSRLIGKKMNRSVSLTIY
L major viab: inhibitors of Leishmania major promastigote growth. Leishmania major promastigotes, resazurin fluorescence viability. inhibition, % at 10 µM. AID 1063. 9% of 200,000 active;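 note: promastigotes grown with compound for 44 hours at 28 °C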
Arbovirus inh: arbovirus infection inhibition; inhibition, % at 10 µM; arbovirus infection cell-based antiviral screen; 0.37% of 200,000 active; in the data active = inhibition above about 30%
Rad51 HR inh: Rad51 (human) homologous recombination inhibition. hRad51 DNA strand exchange, fluorescence dequenching. 0.085% of 200,000 active. Q06609. inhibition, % at 10 µM;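 active = inhibition above 40% at the single screening dose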
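System: human Rad51 nucleoprotein filaments preassembled on unlabelled ssDNA. Reagent: labelled 47-mer dsDNA for strand exchange. Schedule: 30-min compound preincubation and 15-min exchange, both room temperature. Measured by: FRET fluorescence dequenching, excitation 485 nm, emission 520 nm. Read-out: Fluorescence-based percent inhibition, control- and blank-normalised. Benchmarks: plate controls and plate blanks.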
Large screens that a line does not name were inactive. Hits are enriched below; roughly 12% of the tested compounds scored in any of these assays. Cut-off read from the data, not from the text of the source, unless noted: active = inhibition above about 50%; inactive = the rest.

CCOC(=O)N1CCC(N2CCN(S(=O)(=O)c3ccc(Cl)cc3)CC2)CC1	L major viab 95
CCCCn1c(=O)[nH]c2nc3cc(NC(C)=O)ccc3nc2c1=O	none (no result: PKD1 inh, L major viab, Arbovirus inh)
CC(=O)c1ccc(C(=O)N2CCC(CO)(Cc3cccc(C(F)(F)F)c3)CC2)cc1	none
CC1(C)CC(NC(=O)C23CCC(C)(C2Br)C3(C)C)CC(C)(C)N1 (stereo unspecified)	none (no result: PKD1 inh, L major viab, Arbovirus inh)
CC(C)CCn1c(=O)c2ccccc2c2ccccc2c1=O	CHOP inhibitor 77.5
O=C(Nc1ccccc1)c1cccc(S(=O)(=O)NCc2ccco2)c1	none
Cc1cc(C)nc(NC(=O)CSc2ccccn2)n1	Wee1 degr inh 17
COc1ccccc1NC(=O)Nc1ccc(Cl)c(S(=O)(=O)Nc2ccccc2OC)c1	L major viab 99
CCOC(=O)C/C(C)=N/NC(=O)c1cccs1	none
Cc1ccc(C)c(Cn2cnc3c(cnn3C(C)(C)C)c2=O)c1	none
O=C1C(Cc2ccc(F)cc2)SC(=Nc2ccccc2)N1c1ccccc1 (stereo unspecified)	none
O=C(C1=C[C@H](C2CCCCC2)C[C@H](OCCCCO)O1)N1CCN(Cc2ccc3c(c2)OCO3)CC1	L major viab 97
O=[N+]([O-])c1ccccc1-c1cc(-c2cc(Cl)ccc2O)n[nH]1	CHOP inhibitor 77 (no result: Rad51 HR inh)
CCCn1c(/C=N/Nc2nc3ccccc3[nH]2)nc2ccccc21	L major viab 100
CCC(C)NCCCCOc1ccc(C)cc1[N+](=O)[O-] (stereo unspecified)	L major viab 88
Cc1ccc(-c2nc(SCC(=O)NCCN3C(=O)CSC3=O)[nH]c2-c2ccc(C)cc2)cc1	L major viab 81 (no result: Rad51 HR inh)
Cc1nn(-c2ccccc2)nc1C(=O)Nc1nnc(C(F)(F)F)s1	none (no result: PKD1 inh, L major viab, Arbovirus inh)
CN(C)c1cc(N/N=C\c2ccccc2)nc(N(C)C)n1	none
CCN(CC)CCNC(=O)Cn1nc(-c2ccc(C)cc2)ccc1=O	CHOP inhibitor 86
CN(C(=O)C(Cl)Cl)C1CC2C=CC1C2 (stereo unspecified)	Wee1 degr inh 10.8 (no result: PKD1 inh, L major viab, Arbovirus inh)
CN(C)Cc1nnnn1-c1ccccc1	none (no result: PKD1 inh, L major viab, Arbovirus inh)
Cc1nc(SCC(=O)c2cc3ccccc3oc2=O)c(C#N)c(-c2ccccc2)c1C(=O)Nc1ccccc1	CHOP inhibitor 94.7
O=C(O)C1=C[C@@H](c2coc3ccccc3c2=O)C[C@@H](OCCCCO)O1	none
CC(=O)Nc1ccc2nc(CN3CCC(CO)(CCc4ccccc4)CC3)ccc2c1	none (no result: PKD1 inh, L major viab, Arbovirus inh)
O=C(COC(=O)c1cncc(Br)c1)NCc1ccc(Cl)cc1	none (no result: PKD1 inh, L major viab, Arbovirus inh)
O=C(NC(c1ccccc1)c1ccccc1)c1ccc(=O)[nH]n1	none
Cc1cc(C)[n+](-c2ccc(Oc3ccccc3)c(S(=O)(=O)[O-])c2)[nH]1	none (no result: PKD1 inh, L major viab, Arbovirus inh)
COc1ccc(Br)cc1CSC(=N)N	none
CCOC(=O)/C=C/C(=O)OCC(=O)NCc1ccccc1	L major viab 54.8
Cc1ccc(-n2c(C)cc(C(=O)OCC(=O)N(CC(C)C)C3CCS(=O)(=O)C3)c2C)cc1 (stereo unspecified)	Wee1 degr inh 16
Cc1ccc(O)c(-c2cc(-c3ccccc3[N+](=O)[O-])[nH]n2)c1	L major viab 57 (no result: Rad51 HR inh)
COc1ccc(/C=N/NC(N)=S)cc1OC(=O)c1cccc2ccccc12	L major viab 98.9
CCn1nnc(NC(=O)COc2ccc([N+](=O)[O-])cc2)n1	none (no result: PKD1 inh, L major viab, Arbovirus inh)
Cc1ccc(NC(=O)Cc2nnc(SCC(=O)c3ccc(Br)cc3)n2C)cc1	CHOP inhibitor 88.3
COCCn1c(N)c(C(=O)NCC2CCCO2)c2nc3ccccc3nc21 (stereo unspecified)	none
c1ccc(Cn2nnnc2CN2CCN(Cc3ccc4c(c3)OCO4)CC2)cc1	L major viab 88.5
CCn1c(O)c(C=Nc2ccccc2)sc1=S	none (no result: Rad51 HR inh)
O=C(CCCOc1ccc(Cl)cc1Cl)Nc1ccccn1	none
OC[C@@H](O)C1OC2NC(=S)OC2C1O (stereo partly specified)	none

From PubChem BioAssay
